Columns and labels:
[1] = Therapeutic index, ratio of CC50 for human Hep2 cells to EC50 for inhibition of RSV long fusion protein assessed as protection against virus induced cytopathic effect in infected human Hep2 cells; format: toxicity, cell-based; settings: HEp-2 cells, read-out: Ratio CC50/EC50
How it was run: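 Index computed as CC50/EC50. CC50 came from uninfected HEp-2 cells and EC50 from 50% reduction of RSV Long CPE in HEp-2 cells (MOI 0.02). Both assays ran 5 days with serially diluted compound and a CCK-8 viability read-out.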

[2] = Cytotoxicity against human Hep2 cells assessed as decrease in cell viability after 5 days by CCK8 assay; format: cell-based; settings: HEp-2 cells
How it was run: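 Uninfected HEp-2 cells, seeded at 6000 per well, were cultured 5 days with serially diluted compound alongside the CPE assay. Viability was read by CCK-8, and CC50 was the concentration cytotoxic to 50% of cells.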

[3] = Intrinsic clearance in mouse liver microsomes; format: ADME, microsome; settings: read-out: CLH
How it was run: (§1)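 Intrinsic clearance was measured in human, rat or mouse liver microsomes and reported as scaled clearance.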

[4] = Intrinsic clearance in human liver microsomes; format: ADME, microsome; settings: read-out: CLH; how it was run: as §1
[5] = Intrinsic clearance in rat liver microsomes; format: ADME, microsome; settings: read-out: CLH; how it was run: as §1
[6] = Drug metabolism in rat liver microsomes assessed as dealkylation; format: ADME, microsome
[7] = Oral bioavailability in Wistar-Han rat at 10 mg/kg after 15 mins to 24 hrs by LC/MS/MS analysis; format: ADME, organism-based; settings: in vivo
How it was run: (§2)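 Single-dose PK in male Wistar rats at 2 mg/kg iv and 10 mg/kg po. Plasma clearance, Vss, iv half-life, AUC and oral bioavailability were derived.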

[8] = AUC (0 to infinity) in Wistar-Han rat at 10 mg/kg, po after 15 mins to 24 hrs by LC/MS/MS analysis; format: ADME, organism-based; set-up: dose 10 mg/kg, time infinity, route oral; settings: in vivo
[9] = Half life in Wistar-Han rat at 2 mg/kg, iv by LC/MS/MS analysis; format: ADME, organism-based; settings: in vivo; how it was run: as §2
[10] = Volume of distribution at steady state in Wistar-Han rat at 2 mg/kg, iv after 15 mins to 24 hrs by LC/MS/MS analysis; format: ADME, organism-based; settings: in vivo, read-out: Vdss; how it was run: as §2
[11] = Effective permeability of the compound by PAMPA; format: ADME; settings: read-out: Peff
How it was run: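 Parallel artificial membrane permeability assay, with permeability reported in 10−6 cm/s.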

[12] = AUC (0 to infinity) in Wistar-Han rat at 2 mg/kg, iv after 15 mins to 24 hrs by LC/MS/MS analysis; format: ADME, organism-based; set-up: dose 2 mg/kg, route intravenous, time infinity; settings: in vivo
[13] = Drug metabolism in mouse liver microsomes assessed as oxidation; format: ADME, microsome
[14] = Solubility of the compound by LYSA; format: physicochemical
How it was run: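 Solubility measured by lyophilization solubility assay (LYSA), reported in μg/mL.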

[15] = Drug metabolism in mouse liver microsomes assessed as dealkylation; format: ADME, microsome
[16] = Clearance in Wistar-Han rat at 2 mg/kg, iv after 15 mins to 24 hrs by LC/MS/MS analysis; format: ADME, organism-based; settings: in vivo; how it was run: as §2
[17] = Drug metabolism in rat liver microsomes assessed as oxidation; format: ADME, microsome
[18] = Fraction unbound in mouse plasma; format: ADME, cell-free
[19] = Fraction unbound in human plasma; format: ADME, cell-free

Structure (SMILES)	selectivity ratio [1]	CC50 at 120 h [2]	also measured
Cc1ccc2nc(N3CCCc4ccccc4C3)cc(NCCN)c2c1	129	9.4 µM	–
NCCCCNc1cc(N2CCc3ccccc3C2)nc2ccccc12	–	7.4 µM	–
NCCNc1cc(N2CCOc3ccccc3C2)nc2ccccc12	> 43	> 10 µM	CLint scaled [3]: 25 mL/min/kg; CLint scaled [4]: 14 mL/min/kg; CLint scaled [5]: 20 mL/min/kg
NCCNc1cc(N2CCCc3ccccc3C2)nc2ccccc12	115	23 µM	Drug metabolism [6]: Metabolite_Detected; bioavailability [7]: 32%; CLint scaled [3]: 19 mL/min/kg; AUC(0-inf) [8]: 510 ng·h/mL; half-life [9]: 12 h; Vd [10]: 73 to 106 L/kg; Papp [11]: 0.99 ×10⁻⁶ cm/s; CLint scaled [4]: 10 mL/min/kg; AUC(0-inf) [12]: 324 ng·h/mL; Drug metabolism [13]: Metabolite_Detected; solubility [14]: > 460 µg/mL; Drug metabolism [15]: Metabolite_Detected; clearance [16]: 89 to 106 mL/min/kg; CLint scaled [5]: 23 mL/min/kg; Drug metabolism [17]: Metabolite_Detected
Cc1ccc2nc(N3CCS(=O)(=O)c4ccccc4C3)cc(NCCCCCN)c2c1	778	21 µM	–
NC(=O)NCCNc1cc(N2CCc3ccccc3C2)nc2ccccc12	5	80 µM	–
NCC(O)CNc1cc(N2Cc3ccccc3C2)nc2ccccc12 (stereo unspecified)	–	2.9 µM	–
COc1ccc2nc(N3CCCc4ccccc4C3)cc(NCCN)c2c1	15	4.8 µM	–
NCCCNc1cc(N2CCc3ccccc3C2)nc2ccccc12	1	8.4 µM	–
Cc1ccc2nc(N3CCS(=O)(=O)c4ccccc4C3)cc(NCCCN)c2c1	21000	21 µM	–
Cc1ccc2nc(N3CCS(=O)(=O)c4ccccc4C3)cc(NCCN)c2c1	16500	66 µM	fraction unbound [18]: 0.08; bioavailability [7]: 0%; CLint scaled [3]: 1 mL/min/kg; half-life [9]: 4.5 h; Vd [10]: 17 L/kg; Papp [11]: 0.12 ×10⁻⁶ cm/s; CLint scaled [4]: 5 mL/min/kg; AUC(0-inf) [12]: 346 ng·h/mL; solubility [14]: > 466 µg/mL; clearance [16]: 97 mL/min/kg; CLint scaled [5]: 8 mL/min/kg; fraction unbound [19]: 0.078
CS(=O)(=O)c1ccc2nc(N3CCCc4ccccc4C3)cc(NCCN)c2c1	2	13 µM	–
NCCNc1cc(N2CCCc3ccccc3C2)nc2ccc(Cl)cc12	> 27	> 3.2 µM	–
Cc1ccc2nc(N3CCC(F)(F)c4ccccc4C3)cc(NCCN)c2c1	106	6.6 µM	–
OCC(O)CNc1cc(N2CCc3ccccc3C2)nc2ccccc12 (stereo unspecified)	3	66 µM	–
NCCNc1cc(N2CCCc3ccccc3C2)nc2ccc(F)cc12	5	8 µM	–

Structure (SMILES)	selectivity ratio [1]	CC50 at 120 h [2]	also measured
NCCNc1cc(N2CCc3ccccc3C2)nc2ccccc12	7	15 µM	–
Cc1ccc2nc(N3CCCc4cc(F)ccc4C3)cc(NCCN)c2c1	> 7	> 3.2 µM	CLint scaled [3]: 31 mL/min/kg; CLint scaled [4]: 8 mL/min/kg; CLint scaled [5]: 33 mL/min/kg
NCCNc1cc(N2CCS(=O)(=O)c3ccccc3C2)nc2ccccc12	8540	94 µM	CLint scaled [5]: 3 mL/min/kg
NCCNc1cc(N2CCCc3ccccc3C2)nc2cccc(Cl)c12	3	23 µM	–
NCC(O)CNc1cc(N2CCc3ccccc3C2)nc2ccccc12 (stereo unspecified)	95	21 µM	–
Cc1ccc2nc(N3CCCc4ccc(F)cc4C3)cc(NCCN)c2c1	> 32	> 3.2 µM	CLint scaled [3]: 24 mL/min/kg; CLint scaled [4]: 6 mL/min/kg; CLint scaled [5]: 160 mL/min/kg
NCCNc1cc(N2CCCc3ccccc3C2)nc2cc(Cl)ccc12	2	7.5 µM	–
NCCNc1cc(N2CCCc3ccccc3C2)nc2c(Cl)cccc12	23	25 µM	–
NCC(O)CNc1cc(N2CCCc3ccccc3C2)nc2ccccc12 (stereo unspecified)	95	21 µM	–
CC(O)CNc1cc(N2CCc3ccccc3C2)nc2ccccc12 (stereo unspecified)	–	89 µM	–
Cc1ccc2nc(N3CCS(=O)(=O)c4ccccc4C3)cc(NCCCCN)c2c1	13100	92 µM	–
NCCNc1cc(N2CCCc3ccccc3C2)nc2ccc(C(F)(F)F)cc12	6	6.7 µM	–
N=C(N)NCCNc1cc(N2CCc3ccccc3C2)nc2ccccc12	43	> 100 µM	–
Cc1ccc2nc(N3CC(=O)Nc4ccccc4C3)cc(NCCN)c2c1	177	55 µM	CLint scaled [3]: 11 mL/min/kg; CLint scaled [5]: 21 mL/min/kg
Cc1ccc2nc(N3CCNc4ccccc4C3)cc(NCCN)c2c1	52	12 µM	CLint scaled [3]: 19 mL/min/kg; CLint scaled [4]: 5 mL/min/kg; CLint scaled [5]: 43 mL/min/kg
